For test [1], the system named is KOPN-8. Kind of test: Induction of apoptosis in human KOPN8 cells assessed as early apoptotic cells at 10 uM after 24 hrs by Annexin V-FITC/propidium iodide staining-based flow cytometry (reference value: 0.1%). The class given is functional. The gist of the method: (§1)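 KOPN-8 cells treated 24 h alongside a DMSO vehicle and a staurosporine (2.0 µM) positive control. Apoptosis was scored by FITC Annexin V / propidium iodide flow cytometry with quadrant gating (early, late apoptotic). DNA content was measured by PI staining to give the percentage of cells in G0/G1, S and G2/M. Groups were compared by t-test; error bars are SD.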
Background: Flow cytometry measures light scatter and fluorescence of single cells or particles in a stream.

The test system of test [2] is KOPN-8. In words: Induction of apoptosis in human KOPN8 cells assessed as viable cells at 10 uM after 24 hrs by Annexin V-FITC/propidium iodide staining-based flow cytometry (reference value: 85.2%). The format is functional. The following applies: KOPN-8, 24 h, read-out: Activity. The gist of the method:
(§2)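 KOPN-8 cells were treated for 24 h, with a DMSO vehicle control and a staurosporine positive control. Cells were stained with FITC-Annexin V and propidium iodide and analysed by flow cytometry. Quadrant gating separated viable, early apoptotic, late apoptotic (Q2) and necrotic populations.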

Test [3] deals with T1, Retinoblastoma-associated protein (Homo sapiens) (UniProt P06400).
T1 sequence (whole entry): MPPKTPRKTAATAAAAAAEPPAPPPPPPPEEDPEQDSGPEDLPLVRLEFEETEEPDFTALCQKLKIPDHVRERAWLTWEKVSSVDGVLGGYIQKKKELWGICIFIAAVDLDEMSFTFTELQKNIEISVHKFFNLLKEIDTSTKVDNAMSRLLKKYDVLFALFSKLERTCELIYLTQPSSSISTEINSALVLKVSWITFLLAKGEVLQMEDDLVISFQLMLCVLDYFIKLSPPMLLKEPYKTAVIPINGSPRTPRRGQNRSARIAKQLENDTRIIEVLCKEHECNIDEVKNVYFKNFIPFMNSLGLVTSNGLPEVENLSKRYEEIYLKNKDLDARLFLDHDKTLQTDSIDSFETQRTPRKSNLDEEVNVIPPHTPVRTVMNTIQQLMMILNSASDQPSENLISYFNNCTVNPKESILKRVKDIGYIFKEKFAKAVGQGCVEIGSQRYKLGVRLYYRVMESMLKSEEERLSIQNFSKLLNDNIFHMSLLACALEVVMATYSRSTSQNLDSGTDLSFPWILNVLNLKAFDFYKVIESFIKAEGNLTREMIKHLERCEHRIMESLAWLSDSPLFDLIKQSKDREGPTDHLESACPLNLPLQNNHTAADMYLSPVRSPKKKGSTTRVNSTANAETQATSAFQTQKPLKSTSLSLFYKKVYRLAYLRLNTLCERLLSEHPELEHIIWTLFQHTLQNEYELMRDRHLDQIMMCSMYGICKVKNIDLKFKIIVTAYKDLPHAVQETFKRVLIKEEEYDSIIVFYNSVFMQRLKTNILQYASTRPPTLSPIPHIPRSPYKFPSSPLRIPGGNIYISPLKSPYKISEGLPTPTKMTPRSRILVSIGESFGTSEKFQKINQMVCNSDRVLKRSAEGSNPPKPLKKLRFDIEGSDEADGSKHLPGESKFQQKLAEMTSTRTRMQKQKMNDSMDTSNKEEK
In words: Inhibition of Rb phosphorylation in human KOPN8 cells assessed as ratio of phosphorylated Rb to total Rb levels at 10 uM pre-treated with NAC for 1 hr and measured after 3 hrs by Western blot analysis relative to control. The class given is cell-based. The gist of the method:
(§3)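 KOPN-8 pre-B ALL cells were treated for 3 h and 24 h, with or without N-acetyl cysteine added to a parallel set of cells as an antioxidant/ROS quencher. Lysates were analysed by Western blot for phosphorylated Rb and total Rb. The same blots also probed PARP cleavage, Mcl-1, Ser-2-phosphorylated RNAPII CTD and cMyc.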
On the technique in general: A western blot detects proteins with antibodies after separation by electrophoresis.

For test [4], the target named is T1, Retinoblastoma-associated protein (Homo sapiens). Kind of test: Inhibition of Rb phosphorylation in human KOPN8 cells assessed as ratio of phosphorylated Rb to total Rb levels at 30 uM pre-treated with NAC for 1 hr and measured after 24 hrs by Western blot analysis relative to control. The class given is cell-based. The gist of the method: as §3
In a further test the test system is SUP-B15. Kind of test: Induction of apoptosis in human SUP-B15 cells assessed as early apoptotic cells at 10 uM after 24 hrs by Annexin V-FITC/propidium iodide staining-based flow cytometry (reference value: 0.1%). The class given is functional.
The species entered for the next test is Homo sapiens. Kind of test: Inhibition of RNA polymerase 2 C-terminal domain phosphorylation at Ser2 residue in human KOPN8 cells at 30 uM after 24 hrs by Western blot analysis relative to control. The class given is cell-based. The gist of the method: (§4)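 KOPN-8 cells were exposed to compound for 3 h and 24 h, with or without N-acetylcysteine added to a parallel set as antioxidant. Lysates were analysed by Western blot for cleaved PARP, Mcl-1, Ser-2-phosphorylated RNAPII CTD, cMyc, total Rb and pRb. Signals were compared against controls for dose-dependent change.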

Test [5] has as its system KOPN-8. In words: Effect on c-Myc expression in human KOPN8 cells at 30 uM pre-treated with NAC for 1 hr and measured after 3 hrs by Western blot analysis relative to control. The class given is functional.
The target in test [6] is T1, Retinoblastoma-associated protein (Homo sapiens). In words: Inhibition of Rb phosphorylation in human KOPN8 cells assessed as ratio of phosphorylated Rb to total Rb levels at 30 uM after 3 hrs by Western blot analysis relative to control. The class given is cell-based. The gist of the method: as §3
The test system of test [7] is KOPN-8. Kind of test: Effect on c-Myc expression in human KOPN8 cells at 10 uM pre-treated with NAC for 1 hr and measured after 3 hrs by Western blot analysis relative to control. The format is functional.
Test [8] has as its system KOPN-8. In words: Effect on c-Myc expression in human KOPN8 cells at 100 uM after 24 hrs by Western blot analysis relative to control. The class given is functional. The gist of the method: (§5)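 KOPN-8 cells were treated at 10–100 µM final, with or without N-acetylcysteine co-addition, for 3 h and 24 h. Lysates were analysed by Western blot for PARP cleavage, Mcl-1, phospho-Ser2 RNAPII CTD, c-Myc, total Rb and pRb. Levels are relative to the vehicle control.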

Test [9] deals with KOPN-8. Kind of test: Effect on c-Myc expression in human KOPN8 cells after 3 to 24 hrs by Western blot analysis. The format is functional, cell-based. The gist of the method: as §5
The next test concerns THLE-2. Kind of test: Antiproliferative activity against human THLE2 cells after 72 hrs by CelTiter-Glo assay. The class given is cell-based. The settings on record: THLE-2, 72 h.
In test [10] the target is T1, Retinoblastoma-associated protein (Homo sapiens). In words: Inhibition of Rb phosphorylation in human KOPN8 cells assessed as ratio of phosphorylated Rb to total Rb levels at 10 uM after 3 hrs by Western blot analysis relative to control. The format is cell-based. The gist of the method:
as §3

The test system of test [11] is KOPN-8. In words: Induction of apoptosis in human KOPN8 cells assessed as upregulation of cleaved PARP level at 0.5 uM pre-treated with NAC for 1 hr and measured after 3 hrs by Western blot analysis. The format is functional, cell-based. The gist of the method: as §4
Test [12] addresses T1, Retinoblastoma-associated protein (Homo sapiens). In words: Inhibition of Rb phosphorylation in human KOPN8 cells assessed as ratio of phosphorylated Rb to total Rb levels at 0.5 uM after 24 hrs by Western blot analysis relative to control. The format is cell-based. The gist of the method: as §4
Test [13] deals with KOPN-8. In words: Induction of apoptosis in human KOPN8 cells assessed as effect on Mcl-1 level at 0.5 uM after 24 hrs by Western blot analysis relative to control. The format is functional.
Test [14] has as its system KOPN-8. In words: Induction of apoptosis in human KOPN8 cells assessed as necrotic cells at 5 uM after 24 hrs by Annexin V-FITC/propidium iodide staining-based flow cytometry (reference value: 0.2%). The format is functional. The gist of the method:
as §2

The test system of test [15] is KOPN-8. In words: Cell cycle arrest in human KOPN8 cells assessed as accumulation at G2/M phase at 5 uM after 24 hrs by propidium iodide staining-based flow cytometry (reference value: 9.67%). The format is functional. The gist of the method: as §1

Active and inactive are the calls of the source. The rule behind the calls is not given here.

A word on the EC50: it is the midpoint of the concentration-response curve. Consider `COc1ccc(-c2c(I)c(=O)c3c(OC)cc(OC)cc3n2S(=O)(=O)c2ccc(OC)cc2)cc1`, for which the Activity is 0.2% with KOPN-8 [1], 0.1% in the test with SUP-B15 and “Dose-dependent effect” with KOPN-8 [9]. Further, in the test with KOPN-8 [2], the viability at 10 µM was found to be 8.5%. Moreover, the fold change (FC) amounted to 1 in [3]; 1 in test [4]; 1.6 in the test filed under Homo sapiens; 1 with KOPN-8 [5]; 1 in test [6]; 0.9 with KOPN-8 [7]. In addition, the “fold change (FC)” value with KOPN-8 [8] came out at 0.1; in test [10], 1. In addition, the midpoint of the response with THLE-2, the EC50, lay at 57 µM.
For `CN(C)C(=O)c1cc2cnc(Nc3ccc(N4CCNCC4)cn3)nc2n1C1CCCC1` [RIBOCICLIB], the outcome in the test on KOPN-8 [11] was inactive. The fold change (FC) in test [12] turned out to be 0.9; with KOPN-8 [13], 1.1. Further, the Activity is given as 0.3% with KOPN-8 [14] and 28.79% in the test on KOPN-8 [15].

The record behind these values is ChEMBL document CHEMBL4196009, “Novel vitexin-inspired scaffold against leukemia” (Eur J Med Chem, 2018).
